This is a sample that favours compounds with a hit; in the whole collection about 12% have one here.
Diaphorase inh = diaphorase inhibitors and chemical oxidizers, primary screen, counter-screen for diaphorase-coupled primary assays, biochemical, uHTS, resorufin fluorescence. diaphorase resazurin-to-resorufin fluorescence, NADH, 16 min; bacterial (C. kluyveri) enzyme, not human. inhibition, % at 20 µM. 0.69% of 190,000 active. AID 1217, 2008;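 active = primary screen inhibition at 20 µM above a set limit, cut at about 50% in these data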
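System: Bacterial diaphorase enzyme (C. kluyveri) | Incubation: 16-min room-temperature incubation before reading | Benchmarks: No-NADH positive control and DMSO neutral control | Measured by: Resorufin fluorescence 544/590 nm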
Lmaj promast = Leishmania major promastigote growth inhibition, primary screen. Leishmania major promastigotes, resazurin fluorescence viability. 9% of 200,000 active. inhibition, % at 10 µM. AID 1063, 2008; in the data active = inhibition above about 50%;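 note: promastigotes grown with compound for 44 hours at 28 °C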
WT yeast gro inh = growth inhibition of WT strain, primary screen, mitochondrial fusion inhibitor project, WT and mutant strains, chemical genetic. mitochondrial fusion phenotypic screen. inhibition, % at 10 µM. 2.1% of 190,000 active; in the data active = inhibition above about 58%; tested in S. cerevisiae
ROMK mod = ROMK potassium channel modulators, primary screen, cell-based, thallium flux, MLSMR library; ATP-sensitive inward rectifier potassium channel 1 (Homo sapiens), P48048; Tet-inducible ROMK, thallium flux fluorescence; actives lie on both sides; B-score at 10 µM; 2% of 130,000 active; AID 1918, 2009;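 active = signal ratio slope over the read window, or its plate-corrected B-score, at least 3 SD from the plate mean, either direction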;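 note: B-score of the F/F0 ratio slope over 7 to 12 s after thallium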
KCC2 mod = KCC2 cotransporter modulators, thallium flux, primary screen, cell-based, HEK293 KCC2, FluoZin-2 fluorescence, MLSMR. Solute carrier family 12 member 5 (Homo sapiens), Q9H2X9. KCC2 cells, thallium flux FluoZin-2 fluorescence. B-score of Tl+ flux slope (higher = more flux/activation; lower = inhibition) at 10 µM. 2.2% of 190,000 active. AID 1456, 2008;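 active = thallium flux slope and its plate-corrected score both differing from the plate sample mean at a set confidence after two filtering rounds, in either direction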;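 note: slope of fluorescence scaled to starting intensity during 10 to 20 s after thallium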
Target sequence (Q9H2X9 whole entry, looked up): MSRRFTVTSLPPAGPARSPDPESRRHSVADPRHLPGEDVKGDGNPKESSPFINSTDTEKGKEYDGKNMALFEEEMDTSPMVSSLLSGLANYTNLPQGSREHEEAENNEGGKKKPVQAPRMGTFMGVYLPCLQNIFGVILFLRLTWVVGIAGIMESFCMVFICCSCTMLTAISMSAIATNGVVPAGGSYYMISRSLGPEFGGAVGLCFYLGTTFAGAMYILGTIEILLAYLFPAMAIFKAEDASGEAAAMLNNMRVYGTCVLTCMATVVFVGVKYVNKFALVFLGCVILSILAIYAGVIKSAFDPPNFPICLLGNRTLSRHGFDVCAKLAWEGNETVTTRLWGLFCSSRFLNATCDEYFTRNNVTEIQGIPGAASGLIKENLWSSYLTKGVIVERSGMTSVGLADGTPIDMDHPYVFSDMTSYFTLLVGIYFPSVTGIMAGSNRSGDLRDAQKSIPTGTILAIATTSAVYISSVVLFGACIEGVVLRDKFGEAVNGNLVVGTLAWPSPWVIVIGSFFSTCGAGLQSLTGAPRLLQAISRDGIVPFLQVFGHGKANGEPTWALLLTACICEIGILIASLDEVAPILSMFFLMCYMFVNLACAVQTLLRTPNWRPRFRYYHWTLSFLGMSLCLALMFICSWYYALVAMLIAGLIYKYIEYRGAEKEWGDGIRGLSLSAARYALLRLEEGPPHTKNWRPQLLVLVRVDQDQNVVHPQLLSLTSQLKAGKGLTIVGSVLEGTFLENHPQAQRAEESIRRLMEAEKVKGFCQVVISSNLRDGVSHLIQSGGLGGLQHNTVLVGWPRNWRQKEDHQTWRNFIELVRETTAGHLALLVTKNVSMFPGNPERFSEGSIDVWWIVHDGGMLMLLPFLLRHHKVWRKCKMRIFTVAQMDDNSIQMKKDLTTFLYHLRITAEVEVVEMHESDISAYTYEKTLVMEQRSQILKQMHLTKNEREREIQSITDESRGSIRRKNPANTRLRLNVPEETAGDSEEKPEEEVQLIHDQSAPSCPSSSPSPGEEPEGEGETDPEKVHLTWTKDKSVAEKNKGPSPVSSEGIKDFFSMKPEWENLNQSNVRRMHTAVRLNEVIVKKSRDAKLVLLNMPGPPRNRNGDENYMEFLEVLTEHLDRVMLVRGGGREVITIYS
Diaph act CS = compounds boosting diaphorase resazurin reduction – biochemical, uHTS, resorufin fluorescence, counter-screen for diaphorase-coupled primary assays, primary screen; Diaphorase/resazurin coupled assay, 16 min; stronger effect = higher value; 1 = vehicle wells, 0 = NADH-free wells; activation factor at 20 µM; 0.005% of 190,000 active;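 active = diaphorase activity raised at least twofold by the compound at 20 µM; inactive = activation factor below 2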
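Assay system: Purified diaphorase enzyme from Clostridium kluyveri | Amount: Enzyme 0.07 U/mL final | Dosing: Compound 20 µM once, DMSO 1% | Timing: 16 min reaction at room temperature | Detection: Fluorescence, excitation 544 nm and emission 590 nm | Evaluation: Higher resorufin formation from activation or reduction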
Of the large screens only hits and unclear results are named; the others gave an inactive call.

CCc1ccc(/C=C2\Oc3cc(OC(=O)N4CCOCC4)ccc3C2=O)cc1	Lmaj promast 93.0
COCCn1nnnc1C(c1ccc(OC)c(OC)c1)N1CCc2ccccc21 (stereo not given)	none (no result: ROMK mod)
COc1ccc(C[C@@H]2CN3C(=NC[C@@H]3C)N2CCNC(=O)c2ccc(C)c(Br)c2)cc1	none (no result: ROMK mod)
Cc1cccc(C(=O)N[C@H](C(=O)Nc2nc(C)cs2)C(C)C)c1	Lmaj promast 64
O=C(NCCNC1CCC(c2ccccc2)CC1)c1cccs1 (stereo not given)	Lmaj promast 94
Cc1ccc(SC(=O)c2c([N+](=O)[O-])c(C)nn2C)cc1	none (no result: Diaphorase inh, Lmaj promast, WT yeast gro inh, Diaph act CS)
CN1CCN(C(=O)C2=C[C@H](C(C)(C)C)C[C@H](OCCCCO)O2)CC1	none (no result: ROMK mod)
N#Cc1c(-c2cccs2)cc(C2CC2)nc1SCC(N)=O	none
CCOC(=O)C1=NN(c2ccccc2)C(c2ccccc2)CC1=O (stereo not given)	none (no result: ROMK mod)
Cc1cc(C(=O)COC(=O)C2=NNC(=O)CC2)c(C)n1-c1cccc(C(F)(F)F)c1	none (no result: ROMK mod, KCC2 mod)
CCOC(=O)c1c(NC(C)=O)sc2c(OC)cccc12	none (no result: ROMK mod)
O=C(CCc1ccc(Oc2cc([N+](=O)[O-])cc([N+](=O)[O-])c2)cc1)NC1CCCC1	Lmaj promast 99
Cc1cc(C)c(N2C(=O)C3C4CC(=O)C(c5ccccc54)C3C2=O)c(C)c1 (stereo not given)	none (no result: Diaphorase inh, Lmaj promast, WT yeast gro inh, ROMK mod, Diaph act CS)
CCCC1(C)Nc2ccccc2-c2nc3ccccc3n21 (stereo not given)	Lmaj promast 85 (no result: ROMK mod)
COC(=O)c1ccc(NC(=O)c2ccccc2N(C)S(=O)(=O)c2ccccc2)cc1	none
Cc1c(NC(=O)C(C)N2C(=O)NC3(CCC(C)CC3)C2=O)c(=O)n(-c2ccccc2)n1C (stereo not given)	none (no result: ROMK mod)
CCN(CC)c1ccc(/C=C(/C#N)c2nc3ccc(C)cc3[nH]2)c(OC(C)C)c1	Lmaj promast 99.6 (no result: ROMK mod)
COC(=O)N/N=C/c1cn(CCCOc2ccccc2)c2ccccc12	Lmaj promast 54
COCCN(C(=O)CCC(=O)Nc1cc(C)on1)C(C(=O)NC1CCCC1)c1ccccc1C (stereo not given)	none
CCOc1ccccc1N(C(=O)c1ccccc1Cl)C1=NC(C)(C)CS1	none (no result: ROMK mod)
Cc1no[n+]([O-])c1COc1cccc(/C=C2\N=C(c3ccccc3)OC2=O)c1	Lmaj promast 64
CCOC(=O)c1c(C)sc(Sc2ccc(Cl)cc2[N+](=O)[O-])c1OC	WT yeast gro inh 75.9
c1ccc(-c2nnc(CSc3nnc(-c4ccncc4)n3Cc3ccco3)o2)cc1	WT yeast gro inh 82 (no result: ROMK mod)
O=C(c1cccs1)N(Cc1ccco1)c1nc(-c2ccc(F)cc2)cs1	none (no result: ROMK mod)
Cc1cc(O)c(-c2n[nH]c3c2C(c2cccc(O)c2)N(Cc2cccnc2)C3=O)cc1Cl (stereo not given)	none
Cn1c(N)c(S(=O)(=O)N2CCN(Cc3ccccc3)CC2)c(=O)n(C)c1=O	none (no result: ROMK mod)
CCOc1ccccc1NC(=O)C(NCC1CCCCC1)c1ccccc1 (stereo not given)	WT yeast gro inh 74
CC(=O)c1cccc(NC(=O)N2CCC(NC(=O)C34CC5CC(CC(C5)C3)C4)CC2)c1	Lmaj promast 55 (no result: ROMK mod)
CCn1c2ccccc2c2cc(NC(=O)C(=O)N3CCOCC3)ccc21	none
O=C1Nc2ccccc2N(O)N1c1ccc(S(=O)(=O)N2CCCCCC2)cc1	none
O=C(CN1CCN(Cc2ccccc2)CC1)N/N=C/c1cccnc1	none (no result: Diaphorase inh, Lmaj promast, WT yeast gro inh, Diaph act CS)
O=[N+]([O-])c1cncc([N+](=O)[O-])c1Nc1ccccc1Cl	Lmaj promast 80
N#CCCN(Cc1cccnc1)C(=O)Nc1ccc(Cl)c(Cl)c1	Lmaj promast 95 (no result: ROMK mod)
CCOC(=O)N1CCC(N2C(=O)c3ccccc3C2Nc2ccc(Cl)cn2)CC1 (stereo not given)	none (no result: ROMK mod)
COc1ccc(CC2(CO)CCN(Cc3cnn(-c4ccc(F)cc4)c3)CC2)cc1	Lmaj promast 84
Cc1nc(-c2cccc(Br)c2)ccc1C(=O)O	none
COc1ccc(NC(=O)c2ccc(COc3ccccc3Br)o2)cc1OC	KCC2 mod -6 (no result: ROMK mod)
CCOc1ccc(OCC)c(NC(=O)CCCN2C(=S)NC(C)(C)CC2C)c1 (stereo not given)	none
CC1N(C)c2cc(NC(=O)c3ccco3)ccc2C1(C)C (stereo not given)	none (no result: ROMK mod)

Screens deposited in PubChem BioAssay by several laboratories.
